Source: PubChem (Johns Hopkins Ion Channel Center)
MrgX1 ag – agonists of human MrgX1 receptor, primary screen, HEK293 cells, Fluo-4 calcium flux | AID 588627, 2011 | B-score at 10 µM | Fluo-4 calcium fluorescence, agonist mode; hits give high values | Mas-related G-protein coupled receptor member X1 (Homo sapiens), Q96LB2 | 310,000 compounds, 0.44% hits;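 active = calcium response B-score plate-corrected fluorescence ratio at least 3 library SD, with starting fluorescence B-score inside 5 SD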
Target sequence (Q96LB2 whole entry, looked up): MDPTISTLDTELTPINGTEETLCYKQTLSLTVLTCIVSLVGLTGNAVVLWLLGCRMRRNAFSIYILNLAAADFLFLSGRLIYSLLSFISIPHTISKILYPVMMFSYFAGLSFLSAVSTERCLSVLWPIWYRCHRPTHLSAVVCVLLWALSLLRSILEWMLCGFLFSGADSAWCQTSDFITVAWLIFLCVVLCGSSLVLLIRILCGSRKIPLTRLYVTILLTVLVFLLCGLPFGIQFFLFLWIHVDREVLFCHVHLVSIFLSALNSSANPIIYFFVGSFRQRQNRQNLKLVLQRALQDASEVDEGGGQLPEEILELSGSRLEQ
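Assay system: stable human MrgX1 HEK293 cell line. Quantity: 15,000 cells per well. Schedule: cells plated overnight, dye loaded 0.5 h 37 °C, 0.5 h room temperature. Detection: Fluo-4 NW calcium-flux fluorescence, kinetic read. Read-out basis: peak-minus-minimum fluorescence over baseline, converted to B scores. Control set: positive and negative control wells on each plate.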
RGS4 act – RGS4 potentiators or activators, primary screen, cell-based, HEK293 M3R inducible RGS4, calcium flux | carbachol calcium flux Fluo4; hits give low values | B-score at 10 µM | 310,000 compounds, 0.92% hits;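 active = B-score of the integrated calcium signal more than 4 SD below the library mean, with starting fluorescence not abnormally high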;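 also: negative B-score means reduced calcium response which marks RGS4 activation or potentiation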
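Also added: carbachol at ECmax as muscarinic agonist stimulus; Assay system: HEK293 cells with stable M3R and inducible RGS4; Timing: overnight RGS4 induction, 30 min dye load 37 °C, 20 min compound RT; Measured by: Fluo4-AM (2 µM) calcium-flux fluorescence, kinetic read.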
RGS4 block – RGS4 inhibitors, primary screen, cell-based, HEK293 M3R inducible RGS4, calcium flux | 310,000 compounds, 0.45% hits | Fluo-4 calcium flux; hits give high values; triggered by carbachol at its EC20 | AID 463165, 2010 | Regulator of G-protein signaling 4 (Homo sapiens), P49798 | B-score at 10 µM;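 active = B-score, a plate-corrected calcium signal, over three deviations above library mean, with baseline fluorescence within five deviations of library mean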;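 also: RGS4 expression induced by doxycycline in cells with stable M3 receptor; B-score is computed from the integrated fluorescence ratio over baseline after carbachol; higher B-score means a larger calcium signal and so more RGS4 inhibition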
Target sequence (P49798 whole entry, looked up): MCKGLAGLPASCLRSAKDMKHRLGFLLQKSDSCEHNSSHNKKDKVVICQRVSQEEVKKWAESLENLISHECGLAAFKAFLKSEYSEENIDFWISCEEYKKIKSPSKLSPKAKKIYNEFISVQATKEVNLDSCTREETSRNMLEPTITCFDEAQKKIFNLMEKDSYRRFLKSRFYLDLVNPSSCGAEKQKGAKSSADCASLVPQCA
MrgX1 PAM – positive allosteric modulators of MrgX1, primary screen, HEK293 cells, Fluo-4 calcium flux; B-score at 10 µM; 310,000 compounds, 0.63% hits; FDSS; hits give high values;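 active = plate-corrected calcium response at least 3 library SD above typical, normal starting fluorescence, not activating the receptor alone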;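 also: compound read alongside a low EC10 to EC30 dose of BAM8-22 agonist; peak minus trough fluorescence over baseline measured at the second addition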
MrgX1 antagonist – antagonists of human MrgX1 receptor, primary screen, HEK293 cells, Fluo-4 calcium flux | Mas-related G-protein coupled receptor member X1 (Homo sapiens), Q96LB2 | BAM8-22 antagonism; hits give low values | B-score at 10 µM | 310,000 compounds, 1.3% hits;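 active = calcium-response B-score plate-corrected more than 3 library SD below zero, starting fluorescence within 5 deviations, no agonist response on first addition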;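 also: peak minus trough fluorescence over baseline after final BAM8-22 challenge near maximal dose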
MrgX1 allo conf – MrgX1 positive allosteric modulators, duplicate retest, confirmation, HEK293 cells, Fluo-4 calcium flux. shares compounds with MrgX1 PAM. Fluo-4 calcium fluorescence, FDSS. activation (ratio percentage), % at 10 µM. 1,200 compounds, 13% hits. AID 602413, 2012;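 active = ratio at least 3 SD above the weak peptide control, stable starting fluorescence, no direct agonism earlier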;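 also: compound followed by low BAM8-22 agonist challenge near EC20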
MrgX1 ant reconf – MrgX1 receptor antagonists, duplicate retest, confirmation, HEK293 cells, Fluo-4 calcium flux. shares compounds with MrgX1 antagonist. BAM8-22 calcium flux; hits give low values. remaining BAM8-22 calcium response % of control (hits give low values), % at 10 µM. 2,300 compounds, 19% hits. AID 602420, 2012;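 active = remaining agonist calcium response no higher than 100% minus 3 SD of agonist-only control wells, with starting fluorescence near control levels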;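 also: agonist BAM8-22 given at a near maximal EC90 to ECmax level; peak minus minimum fluorescence divided by baseline after agonist addition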
HEK293 Ca flux – nonspecific calcium signal in parental HEK293, confirmation, counter-screen for MrgX1 antagonist project, parental HEK293 cells, Fluo-4 calcium flux; Fluo-4 calcium fluorescence, FDSS; 4,000 compounds, 2% hits; shares compounds with MrgX1 antagonist; fluorescence ratio F(max-min)/F0 at 10 µM; AID 624111, 2012;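 active = duplicate-averaged calcium fluorescence ratio at least three times the standard deviation of buffer wells, a nonspecific response in parental cells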
HEK293 Ca counter – calcium response in parental HEK293 cells, primary screen, counter-screen for MrgX1 allosteric activator project, cell-based, Fluo-4 calcium flux, duplicate; 4,000 compounds, 0.4% hits; Fluo-4 fluorescence ratio; hits give high values; shares compounds with MrgX1 antagonist; fluorescence ratio F(max-min)/F0 at 10 µM;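 active = calcium fluorescence ratio, averaged over duplicates, at least 3 SD of the buffer-well ratio, meaning a nonspecific response in receptor-free cells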;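 also: untransfected parental HEK293 lacking MrgX1 used as counterscreen for MrgX1 allosteric activators; fluorescence change taken during the second addition on a kinetic imager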
HEK293 Ca cntr2 – calcium response in parental HEK293 cells, primary screen, counter-screen for MrgX1 agonist project, cell-based, Fluo-4 calcium flux, duplicate, agonist mode; Fluo-4 calcium fluorescence (FDSS); hits give high values; shares compounds with MrgX1 antagonist; 4,000 compounds, 8.7% hits; fluorescence ratio F(max-min)/F0 at 10 µM;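 active = calcium fluorescence ratio at least three times the spread of buffer wells, meaning a non-specific response in parental cells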
Of the large screens only hits and unclear results are named; the others gave an inactive call (follow-up assays come after a bar, where shown). Hits are enriched below; roughly 3.5% of the tested compounds scored in any of these assays.

COCCNC(=O)CN(C(=O)CCC(=O)Nc1nccs1)c1ccc2c(c1)OCO2	MrgX1 PAM 33 | MrgX1 allo conf inactive | HEK293 Ca flux inactive | HEK293 Ca counter inactive | HEK293 Ca cntr2 inactive
OCC1(CCOc2ccccc2)CCN(Cc2cn[nH]c2-c2ccc(F)cc2)CC1	MrgX1 PAM 11 | MrgX1 allo conf inactive | HEK293 Ca flux inactive | HEK293 Ca counter inactive | HEK293 Ca cntr2 inactive
CC(C)(C)Sc1ccc2nc3c(n2c1)CCCC3	MrgX1 PAM 16 | MrgX1 allo conf inactive | HEK293 Ca flux inactive | HEK293 Ca counter inactive | HEK293 Ca cntr2 inactive
CC12CCC(C)(c3nc4ccccc4nc31)C2(C)C	MrgX1 PAM 6.91 | MrgX1 allo conf inactive | HEK293 Ca flux inactive | HEK293 Ca counter inactive | HEK293 Ca cntr2 inactive
Cc1cccc(-c2cc(C(=O)N/N=C/c3cccnc3)c3ccccc3n2)c1	none
Cc1ccccc1Oc1ncnc2oc(-c3ccccc3)cc12	MrgX1 PAM 18 | MrgX1 allo conf 44% | HEK293 Ca flux inactive | HEK293 Ca counter inactive | HEK293 Ca cntr2 inactive
O=C(CN1CCN(C(=O)c2c(F)cccc2F)CC1)Nc1ccccc1F	none (no result: RGS4 act, RGS4 block)
CCCc1ccccc1OCCNC(=O)c1cc(=O)n(C)c(=O)n1C	none
Cc1cc(C)c2sc(NC(=O)c3ccc([N+](=O)[O-])o3)nc2c1	MrgX1 PAM 20 | MrgX1 allo conf inactive | HEK293 Ca flux inactive | HEK293 Ca counter inactive | HEK293 Ca cntr2 inactive
O=C(OCc1ccccc1)C1CCCN1C(=O)c1ccccc1[N+](=O)[O-] (configuration not stated)	none
Cc1ccc(Cn2ncc3c(N4CCN(Cc5ccc(Cl)cc5)CC4)ncnc32)cc1	MrgX1 PAM 8.4, MrgX1 antagonist -12.1 | MrgX1 allo conf inactive | MrgX1 ant reconf 84.4% | HEK293 Ca flux inactive | HEK293 Ca counter inactive | HEK293 Ca cntr2 inactive
Cc1cc(O)c(-c2cc(C(=O)Nc3ccc(S(=O)(=O)N4CCOCC4)cc3)[nH]n2)cc1C	none
O=S(=O)(NCc1ccccc1)c1ccc(Br)c2nsnc12	none
Cc1ccc(-n2nc(-c3ccco3)cc2C(=O)O)cc1	MrgX1 PAM 24.8 | MrgX1 allo conf 5.6% | HEK293 Ca flux inactive | HEK293 Ca counter inactive | HEK293 Ca cntr2 inactive
O=C(Nc1ccccc1C(=O)O)c1cccc(NS(=O)(=O)c2ccc(Br)cc2)c1	MrgX1 PAM 11 | MrgX1 allo conf inactive | HEK293 Ca flux inactive | HEK293 Ca counter inactive | HEK293 Ca cntr2 inactive
c1ccc(-c2ncnc3cc4n(c23)CCC4)cc1	none
CCCc1cc(-c2[nH]ncc2-c2ccc(C(=O)OCC)o2)c(O)cc1O	none
CCOC(=O)c1c(NC(=O)c2nn(CC)cc2Br)sc(C)c1C	none
Cc1c(CCOC(=O)C23CC4CC(CC(C)(C4)C2)C3)sc[n+]1Cc1ccccc1	none
O=c1c(-c2ccccc2)[n+]([O-])c2ccccc2n1O	MrgX1 PAM 21 | MrgX1 allo conf 12% | HEK293 Ca flux inactive | HEK293 Ca counter inactive | HEK293 Ca cntr2 inactive
Nn1c(Cc2cccc3ccccc23)nnc1SCc1c(F)cccc1Cl	none
CCn1ncc(CNC(=O)c2cccc([N+](=O)[O-])c2)c1C	none
CSc1nnc(C)c(=O)n1COC(=O)c1ccc(S(=O)(=O)N2CCCC2)cc1	none
CC(Cc1ccccc1)NC(=O)CCCN1C(=O)c2ccccc2C1=O (configuration not stated)	none
COc1ccc(N/C(C)=C/C(=S)Nc2ccccc2)cc1	MrgX1 PAM 27 | MrgX1 allo conf inactive | HEK293 Ca flux inactive | HEK293 Ca counter inactive | HEK293 Ca cntr2 inactive
C=CCn1c(SCC(=O)Nc2ccc(OC)cc2)nc2c([nH]c3ccccc32)c1=O	none
COc1ccc(NC(=O)c2nc[nH]c2C(=O)N2CCC(C)CC2)cc1	MrgX1 PAM 8.2 | MrgX1 allo conf inactive | HEK293 Ca flux inactive | HEK293 Ca counter inactive | HEK293 Ca cntr2 inactive
CN(CC(=O)NCc1ccccc1F)S(=O)(=O)c1ccc(Cl)cc1	none
CCOC(=O)CNC(=O)N1CCCC(CCC(=O)NCc2ccc(F)c(F)c2)C1 (configuration not stated)	none
CC(C)(C)NC(=O)c1cccc2c1OC(C)(C)C2	none
O=c1oc(-c2ccccc2)nc2sc3c(c12)CCCC3	MrgX1 PAM 13 | MrgX1 allo conf inactive | HEK293 Ca flux inactive | HEK293 Ca counter inactive | HEK293 Ca cntr2 inactive
CCC1Nc2ncnc(N3CCCCC3)c2N(Cc2ccccc2)C1=O (configuration not stated)	MrgX1 PAM 7.5 | MrgX1 allo conf inactive | HEK293 Ca flux inactive | HEK293 Ca counter inactive | HEK293 Ca cntr2 inactive
CSc1ncccc1C(=O)NC1CC(C)(C)Cc2c1cnn2-c1ccccc1C (configuration not stated)	MrgX1 PAM 16.6 | MrgX1 allo conf inactive | HEK293 Ca flux inactive | HEK293 Ca counter inactive | HEK293 Ca cntr2 inactive
Cc1ccc(S(=O)(=O)N(C)c2ccccc2C(=O)NC2CCCC2)cc1	none
Cc1ccc(S(=O)(=O)c2nnn(-c3cccc(F)c3)c2N)cc1	MrgX1 PAM 8.9 | MrgX1 allo conf inactive | HEK293 Ca flux inactive | HEK293 Ca counter inactive | HEK293 Ca cntr2 inactive
Cc1ccccc1N1CCN(S(=O)(=O)c2nnc(NC(=O)c3ccco3)s2)CC1	none
